Source: paper PMC3082038 (Cancer Chemotherapy and Pharmacology, 2010)

Test system: Japanese patients with solid tumors
Experiment: Phase I safety: drug-related adverse events, DLT, MTD, recommended dose
Type: in vivo, human
Outline: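 Dose escalation used three-patient cohorts, alternating b.i.d. and t.i.d., starting at 200 mg/m2 b.i.d. Oral dosing was by body surface area for 28 days continuously. b.i.d. doses were taken within 1 h after meals, about 12 h apart; t.i.d. doses about 6 or 12 h apart. Patients were assessed at least weekly and graded by NCI-CTC v2.0. DLT: grade ≥3 non-haematological or grade ≥4 haematological drug-related event. MTD: DLT in 2/3 or 3/6 patients.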

[1] = b.i.d. 200 mg/m^2 × 2, n = 3, G1
[2] = b.i.d. 200 mg/m^2 × 2, n = 3, G2
[3] = b.i.d. 400 mg/m^2 × 2, n = 6, G1
[4] = b.i.d. 400 mg/m^2 × 2, n = 6, G2
[5] = b.i.d. 400 mg/m^2 × 2, n = 6, G3
[6] = b.i.d. 500 mg/m^2 × 2, n = 3, G1

Cc1[nH]c(/C=C2\C(=O)Nc3ccccc32)c(C)c1CCC(=O)O [TSU-68, (Z)-5-[(1,2-dihydro-2-oxo-3H-indol-3-ylidene)methyl]-2,4-dimethyl-1H-pyrrole-3-propanoic acid]
17 (70.8) no. (%): Diarrhea, Total no. (%) (all dose levels, n = 24)
G4 (DLT): Toxicity ≥ G3-4 (Pt 19, NSCLC, t.i.d. 400 mg/m^2 (2,400 mg/day))
12 (50.0) no. (%): Anorexia, Total no. (%) (all dose levels, n = 24)
6: Number of patients with drug-related Alkaline phosphatase increased [3] | Number of patients with drug-related Discoloration urine/stool [3]
11 (45.8) no. (%): Abdominal pain, Total no. (%) (all dose levels, n = 24)
not found: Dose-limiting toxicity (DLT) (500 mg/m^2 b.i.d. dose level)
1: Number of patients with drug-related Alkaline phosphatase increased [1] | Number of patients with drug-related Blood albumin decreased [1] | Number of patients with drug-related Diarrhea [1] | Number of patients with drug-related Malaise [1] | Number of patients with drug-related Serum total protein decreased [1] | Number of patients with drug-related Blood albumin decreased [2] | Number of patients with drug-related Diarrhea [2] | Number of patients with drug-related Malaise [2] | Number of patients with drug-related Nauseous [2] | Number of patients with drug-related Vomiting [2] | Number of patients with drug-related Abdominal pain [3] | Number of patients with drug-related Abdominal pain upper [3] | Number of patients with drug-related Back pain [3] | Number of patients with drug-related Headache [3] | Number of patients with drug-related Pleural effusion [3] | Number of patients with drug-related γ-glutamyltransferase increased [3] | Number of patients with drug-related Anorexia [4] | Number of patients with drug-related Back pain [4] | Number of patients with drug-related Nauseous [4] | Number of patients with drug-related Serum total protein decreased [4] | No. maximum grade (patients, drug-related adverse events) [5] | Number of patients with drug-related Anorexia [5] | Number of patients with drug-related Dyspnea [5] | Number of patients with drug-related Hypoxia [5] | Number of patients with drug-related Pleural effusion [5] | Number of patients with drug-related Abdominal pain upper [6] | Number of patients with drug-related Alkaline phosphatase increased [6] | Number of patients with drug-related Blood albumin decreased [6]
5: Number of patients with drug-related Diarrhea [3] | No. maximum grade (patients, drug-related adverse events) [4]
18 (75.0) no. (%): Malaise, Total no. (%) (all dose levels, n = 24)
8 (33.3) no. (%): Vomiting, Total no. (%) (all dose levels, n = 24)
9 (37.5) no. (%): Nauseous, Total no. (%) (all dose levels, n = 24)
2 patients: Patients experiencing DLTs (400 mg/m^2 b.i.d. dose level, three plus three patients, grade 3 dyspnea, hypoxemia, pleural effusion and anorexia, and unacceptable grade 2 anorexia)
3: Number of patients with drug-related Discoloration urine/stool [1] | No. maximum grade (patients, drug-related adverse events) [2]
24 (100) no. (%): Discoloration urine/stool, Total no. (%) (all dose levels, n = 24)
6 (25.0) no. (%): Face edema, Total no. (%) (all dose levels, n = 24) | γ-glutamyltransferase increased, Total no. (%) (all dose levels, n = 24)
7 (29.2) no. (%): Headache, Total no. (%) (all dose levels, n = 24)
– (DLT): Toxicity ≥ G3-4 (Pt 5, NSCLC, b.i.d. 400 mg/m^2 (1,200 mg/day))
2: Number of patients with drug-related Anorexia [1] | Number of patients with drug-related Abdominal pain [2] | Number of patients with drug-related Anorexia [3] | Number of patients with drug-related Blood albumin decreased [3] | Number of patients with drug-related Nauseous [3] | Number of patients with drug-related Vomiting [3] | Number of patients with drug-related Abdominal pain [4] | Number of patients with drug-related Blood albumin decreased [4] | Number of patients with drug-related Headache [4] | Number of patients with drug-related γ-glutamyltransferase increased [4] | Number of patients with drug-related Anorexia [6]
13 (54.2) no. (%): Alkaline phosphatase increased, Total no. (%) (all dose levels, n = 24)
5 (20.8) no. (%): Abdominal pain upper, Total no. (%) (all dose levels, n = 24) | Back pain, Total no. (%) (all dose levels, n = 24) | Pleural effusion, Total no. (%) (all dose levels, n = 24)
4: Number of patients with drug-related Malaise [3]
G3 (DLT): Toxicity ≥ G3-4 (Pt 4, SCLC, b.i.d. 400 mg/m^2 (1,200 mg/day))
1 (4.2) no. (%): Dyspnea, Total no. (%) (all dose levels, n = 24) | Hypoxia, Total no. (%) (all dose levels, n = 24) | Pericardial effusion, Total no. (%) (all dose levels, n = 24)
0: No. maximum grade (patients, drug-related adverse events) [1] | No. maximum grade (patients, drug-related adverse events) (b.i.d. 200 mg/m^2 × 2, n = 3, G3) | No. maximum grade (patients, drug-related adverse events) (b.i.d. 200 mg/m^2 × 2, n = 3, G4) | No. maximum grade (patients, drug-related adverse events) [3] | No. maximum grade (patients, drug-related adverse events) (b.i.d. 400 mg/m^2 × 2, n = 6, G4) | No. maximum grade (patients, drug-related adverse events) [6]
20 (83.3) no. (%): Blood albumin decreased, Total no. (%) (all dose levels, n = 24)
